# Experimental data as given in ChEMBL document CHEMBL1938372, “Design and synthesis of conformationally constrained inhibitors of non-nucleoside reverse transcriptase” (J Med Chem, 2011).
# Active and inactive are the calls of the source. No cut-off for these calls is given here.
# Assays:
# [1] = Volume of distribution in Beagle dog at 2 mg/kg, po and 0.5 mg/kg, iv; assay type: ADME, organism-based, Canis lupus familiaris; settings: in vivo
# How it was run: (§1)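 PK in Sprague-Dawley rats (iv solution in DMSO via an indwelling jugular cannula, or oral suspension in aqueous methylcellulose/Methocel) and beagle dogs (iv and oral given crossover, same vehicles). Plasma levels by LC-MS. F from oral versus iv dose-normalized AUC. Average of at least two animals; rat values within 25% of the mean.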
# [2] = Plasma clearance in Sprague-Dawley rat at 10 mg/kg, po and 2 mg/kg, iv; assay type: ADME, organism-based; how it was run: as §1
# [3] = Plasma clearance in Beagle dog at 2 mg/kg, po and 0.5 mg/kg, iv; assay type: ADME, organism-based, Canis lupus familiaris; how it was run: as §1
# [4] = Half life in Sprague-Dawley rat at 10 mg/kg, po and 2 mg/kg, iv; assay type: ADME, organism-based; settings: in vivo; how it was run: as §1
# [5] = Half life in Beagle dog at 2 mg/kg, po and 0.5 mg/kg, iv; assay type: ADME, organism-based, Canis lupus familiaris; settings: in vivo; how it was run: as §1
# [6] = Bioavailability in Sprague-Dawley rat at 10 mg/kg, po and 2 mg/kg, iv; assay type: ADME, organism-based; settings: in vivo; how it was run: as §1
# [7] = Bioavailability in Beagle dog at 2 mg/kg, po and 0.5 mg/kg, iv; assay type: ADME, organism-based, Canis lupus familiaris; settings: in vivo; how it was run: as §1
# Rattus norvegicus = experiment: Dose normalised AUC in Sprague-Dawley rat at 10 mg/kg, po by LC-MS analysis; assay type: ADME, organism-based; design: dose 10 mg/kg, route oral; settings: in vivo; how it was run: as §1
# Canis familiaris = experiment: Dose normalised AUC in Beagle dog at 2 mg/kg, po by LC-MS analysis; assay type: ADME, organism-based, Canis lupus familiaris; design: dose 2 mg/kg, route oral; settings: in vivo; how it was run: as §1
# [8] = Solubility of the compound in water at pH 2; assay type: physicochemical
# How it was run: (§2)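 Water solubility of the solid compound measured at pH 2 and at pH 7.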
# [9] = Solubility of the compound in water at pH 7; assay type: physicochemical; how it was run: as §2
# [10] = tested on: Human immunodeficiency virus; experiment: Antiviral activity against Human immunodeficiency virus harboring reverse transcriptase G190S mutant assessed as inhibition of viral replication; assay type: functional, organism-based
# How it was run: (§3)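 Phenosense cell culture assay against a panel of clinically derived RT mutant viruses in the presence of 10% FBS. IC50 is the compound concentration blocking 50% of viral replication. Each value is the average of two determinations.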
# [11] = tested on: Human immunodeficiency virus; experiment: Antiviral activity against Human immunodeficiency virus harboring reverse transcriptase K103N/P225H double mutant assessed as inhibition of viral replication; assay type: functional, organism-based; how it was run: as §3
# [12] = tested on: Human immunodeficiency virus; experiment: Antiviral activity against Human immunodeficiency virus harboring reverse transcriptase K101E/G190A double mutant assessed as inhibition of viral replication; assay type: functional, organism-based; how it was run: as §3
# [13] = tested on: Human immunodeficiency virus; experiment: Antiviral activity against Human immunodeficiency virus harboring reverse transcriptase K103N/Y181C/G190A triple mutant assessed as inhibition of viral replication; assay type: functional, organism-based; how it was run: as §3
# [14] = tested on: Human immunodeficiency virus; experiment: Antiviral activity against Human immunodeficiency virus harboring reverse transcriptase K101E/Y181C/G190A triple mutant assessed as inhibition of viral replication; assay type: functional, organism-based; how it was run: as §3
# [15] = tested on: Human immunodeficiency virus; experiment: Antiviral activity against Human immunodeficiency virus harboring reverse transcriptase V106A/G190A/F227L triple mutant assessed as inhibition of viral replication; assay type: functional, organism-based; how it was run: as §3
# [16] = tested on: Human immunodeficiency virus; experiment: Antiviral activity against Human immunodeficiency virus harboring reverse transcriptase L100l/K103N/P225P/H triple mutant assessed as inhibition of viral replication; assay type: functional, organism-based; how it was run: as §3
# [17] = Volume of distribution in Sprague-Dawley rat at 10 mg/kg, po and 2 mg/kg, iv; assay type: ADME, organism-based; settings: in vivo; how it was run: as §1
# [18] = Inhibition of Human immunodeficiency virus reverse transcriptase by SPA assay
# [19] = molecular target: Human immunodeficiency virus type 1 reverse transcriptase (Human immunodeficiency virus 1, UniProt Q72547, K103N); experiment: Inhibition of Human immunodeficiency virus reverse transcriptase K103N mutant by SPA assay
# How it was run: (§4)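 Recombinant HIV-1 RT polymerase scintillation proximity assay run with mutant enzyme, reported as Ki (nM). Values are geometric means of at least two determinations, each within 2-fold of the mean; SEM is given where there were ≥3 determinations.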
# [20] = molecular target: Human immunodeficiency virus type 1 reverse transcriptase (Human immunodeficiency virus 1, UniProt Q72547, Y181C); experiment: Inhibition of Human immunodeficiency virus reverse transcriptase Y181C mutant by SPA assay; how it was run: as §4
# [21] = tested on: Human immunodeficiency virus; experiment: Antiviral activity against Human immunodeficiency virus expressing wild type reverse transcriptase infected in human MT4 cells by p24 antigen assay in the presence of 10% FBS; assay type: functional; settings: Human immunodeficiency virus 1, MT4; read-out: CIC95
# How it was run: (§5)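 MT-4 human T-lymphoid cells in RPMI 1640 with either 10% FBS or 50% NHS; CIC95 taken as the concentration inhibiting virus spread/replication by >95%. Geometric mean of at least two determinations, individual values within 2-fold; SEM given when ≥3 determinations.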
# [22] = tested on: Human immunodeficiency virus; experiment: Antiviral activity against Human immunodeficiency virus expressing reverse transcriptase K103N mutant infected in human MT4 cells by p24 antigen assay in the presence of 10% FBS; assay type: functional; settings: Human immunodeficiency virus 1, MT4; read-out: CIC95
# How it was run: (§6)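 Antiviral spread assay in MT-4 human T-lymphoid cells kept in RPMI 1640 with 10% FBS. Value is the CIC95, the concentration inhibiting virus replication by >95%. Reported as the geometric mean of at least two determinations, all within 2-fold of the mean. Cytotoxicity was checked up to the assay upper limit of 8.3 μM.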
# [23] = tested on: Human immunodeficiency virus; experiment: Antiviral activity against Human immunodeficiency virus expressing reverse transcriptase Y181C mutant infected in human MT4 cells by p24 antigen assay in the presence of 10% FBS; assay type: functional; settings: Human immunodeficiency virus 1, MT4; read-out: CIC95; how it was run: as §6
# [24] = tested on: Human immunodeficiency virus; experiment: Antiviral activity against Human immunodeficiency virus expressing wild type reverse transcriptase infected in human MT4 cells by p24 antigen assay in the presence of 50% normal human serum; assay type: functional; settings: Human immunodeficiency virus 1, MT4; read-out: CIC95; how it was run: as §5
# MT4 = experiment: Cytotoxicity against human MT4 cells up to 8.3 uM; assay type: cell-based
# How it was run: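 MT-4 cells in RPMI 1640 with 10% FBS or 50% NHS, run alongside the antiviral CIC95 assay; cytotoxicity checked up to the assay upper limit of 8.3 μM.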
# [25] = tested on: Human immunodeficiency virus; experiment: Antiviral activity against multidrug-resistant Human immunodeficiency virus assessed as inhibition of viral replication; assay type: functional, organism-based; how it was run: as §3
# [26] = tested on: Human immunodeficiency virus; experiment: Antiviral activity against wild type Human immunodeficiency virus assessed as inhibition of viral replication; assay type: functional, organism-based
# [27] = tested on: Human immunodeficiency virus; experiment: Antiviral activity against Human immunodeficiency virus harboring reverse transcriptase K103N mutant assessed as inhibition of viral replication; assay type: functional, organism-based; how it was run: as §3
# [28] = tested on: Human immunodeficiency virus; experiment: Antiviral activity against Human immunodeficiency virus harboring reverse transcriptase Y181C mutant assessed as inhibition of viral replication; assay type: functional, organism-based; how it was run: as §3
# [29] = tested on: Human immunodeficiency virus; experiment: Antiviral activity against Human immunodeficiency virus harboring reverse transcriptase L100l mutant assessed as inhibition of viral replication; assay type: functional, organism-based; how it was run: as §3
# [30] = tested on: Human immunodeficiency virus; experiment: Antiviral activity against Human immunodeficiency virus harboring reverse transcriptase Y188L mutant assessed as inhibition of viral replication; assay type: functional, organism-based; how it was run: as §3
# [31] = tested on: Human immunodeficiency virus; experiment: Antiviral activity against Human immunodeficiency virus harboring reverse transcriptase G190A mutant assessed as inhibition of viral replication; assay type: functional, organism-based; how it was run: as §3
smiles,measurement,setting,value
N#Cc1cc(Cl)cc(Oc2c(Cl)ccc3c2cnn3Cc2n[nH]c3nc(N)ccc23)c1,Vd,[1],2 L/kg
same,clearance,[2],4.7 mL/min/kg
same,clearance,[3],7.6 mL/min/kg
same,half-life,[4],6.3 h
same,half-life,[5],2.8 h
same,bioavailability,[6],39%
same,bioavailability,[7],32%
same,AUC/dose,Rattus norvegicus,3.64 µM·h
same,AUC/dose,Canis familiaris,1.33 µM·h
same,solubility,[8],40 µg/mL
same,solubility,[9],< 0.1 µg/mL
same,inhibition,[10],Active
same,inhibition,[11],Active
same,inhibition,[12],Active
same,inhibition,[13],Active
same,inhibition,[14],Active
same,inhibition,[15],inactive
same,inhibition,[16],Active
same,Vd,[17],2.5 L/kg
same,Ki,[18],0.61 nM
same,Ki,[19],1.7 nM
same,Ki,[20],1.9 nM
same,IC95,[21],4.1 nM
same,IC95,[22],9.7 nM
same,IC95,[23],68 nM
same,IC95,[24],43 nM
same,Activity,MT4,Non-toxic
same,inhibition,[25],Active
same,inhibition,[26],Active
same,inhibition,[27],Active
same,inhibition,[28],Active
same,inhibition,[29],Active
same,inhibition,[30],inactive
same,inhibition,[31],Active
